# Assay results taken from paper PMC8415080 (Pharmacology Research & Perspectives, 2021).
# Assays:
# H460 cells [1] = test: Apoptosis assay; assay type: cell-based, human
# H460 cells [2] = test: Mitochondria respiration profiling; assay type: cell-based, human
# In short: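 On the XF96, basal OCR was followed by injection of test compound doses (10X), then oligomycin (1 µg/ml), FCCP, and rotenone plus antimycin A (1 µM each). Cycles were 4 min mix, 3 min measure; control injections were medium. OCR expressed as fold of vehicle.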
# ferret = test: Ferret model of emesis; assay type: in vivo; details: increasing doses; for induction of emesis (retches and vomits): 2 h test
# H460 cells [3] = test: Total and mitochondrial ATP content; assay type: cell-based, human
# In short: (§1)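 Cells (8000/well) were incubated 18 h at 37℃ (5% CO2). Test compound was added at half‐log doses, final 10 nM–10 µM, to paired plates for 1 h, with or without 100 µM iodoacetate. ATP was read by CellTiter‐Glo luminescence: mitochondrial ATP with iodoacetate, global ATP without. Mean ± SD.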
# H460 cells [4] = test: Proliferation assay; assay type: cell-based, human
# patients [5] = details: no reference given; cited from earlier work
# P‐gp = P‐gp (Homo sapiens, UniProt P08183); test: In vitro transporter inhibition; assay type: in vitro ADME; details: expressed in MDCKII
# CCK1R = CCK1R (Homo sapiens, UniProt P32238); test: Cerep in vitro safety screen, competition with reference ligand binding; details: 10 µM
# Sequence of CCK1R (P32238 whole entry, species assumed): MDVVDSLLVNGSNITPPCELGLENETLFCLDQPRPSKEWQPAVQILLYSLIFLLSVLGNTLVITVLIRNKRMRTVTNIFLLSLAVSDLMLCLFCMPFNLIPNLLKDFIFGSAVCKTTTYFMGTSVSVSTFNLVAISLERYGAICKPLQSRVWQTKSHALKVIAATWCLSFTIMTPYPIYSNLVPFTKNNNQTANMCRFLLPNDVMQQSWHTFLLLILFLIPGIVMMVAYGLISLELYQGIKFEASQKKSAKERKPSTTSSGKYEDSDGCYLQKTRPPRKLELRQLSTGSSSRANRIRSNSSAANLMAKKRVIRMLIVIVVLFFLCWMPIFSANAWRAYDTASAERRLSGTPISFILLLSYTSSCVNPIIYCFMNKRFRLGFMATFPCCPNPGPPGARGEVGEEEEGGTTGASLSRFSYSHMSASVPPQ
# In short: (§2)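 Cerep in vitro safety screen: test compound at 10 µM assessed for competition with reference ligand binding across a panel of 300 receptors.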
# [6] = system: mitochondria isolated from liver of OF1; assay type: biochemical; details: 7.5 µM
# In short: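 Polarographic measurement of oxidation and phosphorylation rates in mitochondria isolated from liver of female OF1 mice, over a range of test compound doses.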
# H460 WT cells = test: mTOR/AMPK pathway signaling; assay type: cell-based, human; details: WT H460, over 60 min
# 198 kinases = test: DiscoverX KiNativ in situ kinase selectivity panel on live Jurkat cells; assay type: cell-based; details: 10 µM
# MDA‐MB231 cells = test: Mitochondrial ATP content; assay type: cell-based; details: Homo sapiens, MDA-MB-231, 1 h, read-out: IC50 mitochondrial ATP production
# In short: as §1
# Hep3B cells = test: Mitochondrial ATP content; assay type: cell-based; details: Homo sapiens, 1 h, read-out: IC50 mitochondrial ATP production
# In short: as §1
# A2AR = A2AR (Homo sapiens, UniProt P29274); test: Cerep in vitro safety screen, competition with reference ligand binding; details: 10 µM
# Sequence of A2AR (P29274 whole entry): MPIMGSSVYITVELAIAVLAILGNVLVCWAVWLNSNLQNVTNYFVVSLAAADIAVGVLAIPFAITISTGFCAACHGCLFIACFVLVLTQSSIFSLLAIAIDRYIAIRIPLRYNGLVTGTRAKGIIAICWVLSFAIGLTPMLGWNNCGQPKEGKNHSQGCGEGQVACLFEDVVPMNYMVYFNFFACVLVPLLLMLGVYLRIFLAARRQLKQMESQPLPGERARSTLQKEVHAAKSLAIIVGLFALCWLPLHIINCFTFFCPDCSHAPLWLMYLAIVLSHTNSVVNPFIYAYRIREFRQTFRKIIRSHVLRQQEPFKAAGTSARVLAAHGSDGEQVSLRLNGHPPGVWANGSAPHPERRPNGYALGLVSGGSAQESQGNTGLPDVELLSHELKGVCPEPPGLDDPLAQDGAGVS
# In short: as §2
# H460‐LKB1 cells [7] = test: Total and mitochondrial ATP content; assay type: cell-based, human; details: H460‐LKB1, whatever the dose
# In short: as §1
# OAT1 = OAT1 (Homo sapiens, UniProt Q4U2R8); test: In vitro transporter inhibition; assay type: in vitro ADME
# Sequence of OAT1 (Q4U2R8 whole entry, species assumed): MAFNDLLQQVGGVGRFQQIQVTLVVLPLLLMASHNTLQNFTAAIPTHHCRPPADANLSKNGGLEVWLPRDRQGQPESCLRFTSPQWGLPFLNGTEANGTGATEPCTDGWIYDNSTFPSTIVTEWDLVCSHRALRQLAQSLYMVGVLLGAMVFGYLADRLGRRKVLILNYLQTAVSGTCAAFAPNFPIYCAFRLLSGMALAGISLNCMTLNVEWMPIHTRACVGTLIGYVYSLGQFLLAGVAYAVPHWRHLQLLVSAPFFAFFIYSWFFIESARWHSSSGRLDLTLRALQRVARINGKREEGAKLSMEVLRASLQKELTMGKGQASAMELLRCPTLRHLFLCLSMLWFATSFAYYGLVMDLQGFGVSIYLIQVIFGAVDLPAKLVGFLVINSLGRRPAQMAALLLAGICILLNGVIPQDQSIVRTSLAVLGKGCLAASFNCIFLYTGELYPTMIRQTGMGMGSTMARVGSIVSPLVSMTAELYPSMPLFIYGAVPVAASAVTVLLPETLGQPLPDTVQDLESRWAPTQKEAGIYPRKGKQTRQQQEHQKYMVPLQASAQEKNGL
# [8] = Plasma pharmacokinetics after intravenous and oral administration; assay type: in vivo, C57BL/6J mice
# In short: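 Plasma pharmacokinetics in C57BL/6J mice: intravenous test compound at 3 mg/kg, and escalating oral doses of 10, 30 and 75 mg/kg.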
# [9] = system: glycolytic‐Eµ‐Myc lymphoma; test: B‐cell lymphoma in vivo study, glycolytic‐Eµ‐Myc; parameters: species or system C57BL/6 mice; details: 30 mg/kg p.o. QD, glycolytic‐Eµ‐Myc‐bearing mice
# In short: (§3)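 Syngeneic female C57BL/6J Ola Hsd mice, 6 weeks old, received 1 × 10^5 viable Eμ‐Myc cells in PBS by tail vein. Oral dosing began 6 days later, when inguinal nodes became palpable: 30 mg/kg daily at 10 ml/kg in PEG200/Solutol HS15/water (30%/5%/65%), or vehicle alone; n = 10/group. Weight and node palpation every 2–3 days. Mice sacrificed at illness signs; node tumors and spleens weighed. Kaplan–Meier survival, log‐rank test.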
# KARPAS 422 cells [10] = test: Proliferation assay; assay type: cell-based; details: Homo sapiens, KARPAS-422, read-out: IC50 proliferation
# U87 cells = test: Mitochondrial ATP content; assay type: cell-based; details: Homo sapiens, U-87 MG, 1 h, read-out: IC50 mitochondrial ATP production
# In short: as §1
# OATP1B3 = OATP1B3 (Homo sapiens, UniProt Q9NPD5); test: In vitro transporter inhibition; assay type: in vitro ADME
# Sequence of OATP1B3 (Q9NPD5 whole entry): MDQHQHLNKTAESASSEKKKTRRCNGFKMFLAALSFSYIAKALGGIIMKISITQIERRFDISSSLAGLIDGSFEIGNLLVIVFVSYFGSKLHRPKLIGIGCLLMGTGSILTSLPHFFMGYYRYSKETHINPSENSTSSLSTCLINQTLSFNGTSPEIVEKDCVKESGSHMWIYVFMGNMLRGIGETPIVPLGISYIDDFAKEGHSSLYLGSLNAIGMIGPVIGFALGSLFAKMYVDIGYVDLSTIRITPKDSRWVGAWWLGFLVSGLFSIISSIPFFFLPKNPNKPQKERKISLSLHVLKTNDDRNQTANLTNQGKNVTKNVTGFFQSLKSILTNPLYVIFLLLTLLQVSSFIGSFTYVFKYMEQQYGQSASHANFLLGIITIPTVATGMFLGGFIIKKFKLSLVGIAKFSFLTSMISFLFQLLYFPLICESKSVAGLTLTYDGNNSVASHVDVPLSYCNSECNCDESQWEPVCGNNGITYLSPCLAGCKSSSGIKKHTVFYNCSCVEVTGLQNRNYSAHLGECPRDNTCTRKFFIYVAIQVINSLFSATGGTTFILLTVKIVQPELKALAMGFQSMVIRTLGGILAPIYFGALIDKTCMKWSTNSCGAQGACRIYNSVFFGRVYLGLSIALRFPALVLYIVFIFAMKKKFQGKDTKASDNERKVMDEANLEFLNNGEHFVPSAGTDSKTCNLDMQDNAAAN
# [11] = system: OxPhos‐Eµ‐Myc and glycolytic‐Eµ‐Myc lymphoma cells; test: In vitro cell death assay; assay type: cell-based, mouse; details: 10 µM, 24 h, DAPI positive cells
# In short: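 Primary Eμ‐Myc cells were maintained in DMEM with 10% FBS, 2‐mercaptoethanol (50 µM), L‐asparagine (0.37 mM) and HEPES (10 mM, pH 7.4). Cells (2 × 10^5/well) were exposed to test compound or DMSO for 24 h, stained with DAPI (0.5 µg/ml) and analysed by flow cytometry. Cell death = % DAPI‐positive in treated cells ÷ % DAPI‐positive in control. Mean of 4 independent experiments, 5 clones per group.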
# BCRP = BCRP (Homo sapiens, UniProt Q9UNQ0); test: In vitro transporter inhibition; assay type: in vitro ADME
# [12] = target: Complex I purified from bovine heart (Bos taurus, UniProt P03887+P17694+P42026); test: MitoTox Complex I OxPhos Activity Assay; assay type: biochemical
# Sequence of Complex I purified from bovine heart (P17694 34-463): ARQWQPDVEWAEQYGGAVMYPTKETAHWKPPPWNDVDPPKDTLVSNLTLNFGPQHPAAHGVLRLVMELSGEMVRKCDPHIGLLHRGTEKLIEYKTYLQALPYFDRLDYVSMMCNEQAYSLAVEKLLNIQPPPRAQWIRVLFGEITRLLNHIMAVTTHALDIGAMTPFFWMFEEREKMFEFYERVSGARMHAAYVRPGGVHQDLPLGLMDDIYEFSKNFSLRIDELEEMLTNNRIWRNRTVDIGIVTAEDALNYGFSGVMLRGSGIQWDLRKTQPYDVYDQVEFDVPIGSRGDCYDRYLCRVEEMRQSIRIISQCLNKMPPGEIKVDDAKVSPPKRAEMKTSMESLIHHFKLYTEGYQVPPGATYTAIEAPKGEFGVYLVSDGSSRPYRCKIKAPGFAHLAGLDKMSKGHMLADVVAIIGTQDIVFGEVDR
# Sequence of Complex I purified from bovine heart (P42026 38-216): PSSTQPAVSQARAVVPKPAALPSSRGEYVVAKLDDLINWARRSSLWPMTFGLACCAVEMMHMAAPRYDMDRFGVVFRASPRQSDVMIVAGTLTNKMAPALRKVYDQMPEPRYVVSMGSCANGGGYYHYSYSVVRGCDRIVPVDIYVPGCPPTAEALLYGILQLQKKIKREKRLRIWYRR
# Sequence of Complex I purified from bovine heart (P03887 whole entry): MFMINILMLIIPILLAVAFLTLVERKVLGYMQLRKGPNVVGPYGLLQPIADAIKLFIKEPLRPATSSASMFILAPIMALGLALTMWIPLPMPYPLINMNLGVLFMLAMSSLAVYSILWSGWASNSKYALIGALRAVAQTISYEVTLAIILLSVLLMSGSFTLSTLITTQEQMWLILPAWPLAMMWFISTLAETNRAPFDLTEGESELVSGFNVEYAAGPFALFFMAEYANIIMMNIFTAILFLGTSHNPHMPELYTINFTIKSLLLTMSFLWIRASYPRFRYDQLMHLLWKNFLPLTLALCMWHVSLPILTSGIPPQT
# In short: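 MitoTox Complex I kit: Complex I purified from bovine heart and immunocaptured on the plate by specific antibodies. Activity followed as the decrease in absorbance at 340 nm from NADH oxidation.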
# LL/2 cells [13] = test: Apoptosis assay; assay type: cell-based, mouse; details: LL/2, even at 10 µM
# [14] = Tissue distribution after single oral administration; assay type: in vivo, C57BL/6J mice; details: male, C57BL/6J, mouse, 30 mg/kg
# MRP2 = MRP2 (Homo sapiens, UniProt Q92887); test: In vitro transporter inhibition; assay type: in vitro ADME
# H460‐LKB1 cells [15] = test: Apoptosis assay; assay type: cell-based, human; details: H460‐LKB1, even at 10 µM
# [16] = system: H460‐luc2 orthotopic tumors; test: Orthotopic H460 lung tumor model; assay type: in vivo, Balb/CJ‐Nude mice; details: 30 mg/kg p.o. QD from D7
# In short: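 Male Balb/c Nude mice, 7 weeks old, were anaesthetised i.p. with Rompun (20 mg/kg) plus Imalgene (100 mg/kg). They were inoculated intrabronchially via an oral catheter with 25 µl of H460‐Luc2 cells at 20 million/ml in PBS. Mice were allocated by bioluminescence at D7 and dosed orally at 30 mg/kg daily for 15 days (3 mg/ml in PEG200/Solutol HS15/water 30%/5%/65%, 10 ml/kg) or vehicle; n = 9/group. Imaging at D7/D14/D21 used 12 min post i.p. D‐luciferin (2 mg). Tumors were measured at termination; t‐test.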
# OATP1B1 = OATP1B1 (Homo sapiens, UniProt Q9Y6L6); test: In vitro transporter inhibition; assay type: in vitro ADME
# Sequence of OATP1B1 (Q9Y6L6 whole entry): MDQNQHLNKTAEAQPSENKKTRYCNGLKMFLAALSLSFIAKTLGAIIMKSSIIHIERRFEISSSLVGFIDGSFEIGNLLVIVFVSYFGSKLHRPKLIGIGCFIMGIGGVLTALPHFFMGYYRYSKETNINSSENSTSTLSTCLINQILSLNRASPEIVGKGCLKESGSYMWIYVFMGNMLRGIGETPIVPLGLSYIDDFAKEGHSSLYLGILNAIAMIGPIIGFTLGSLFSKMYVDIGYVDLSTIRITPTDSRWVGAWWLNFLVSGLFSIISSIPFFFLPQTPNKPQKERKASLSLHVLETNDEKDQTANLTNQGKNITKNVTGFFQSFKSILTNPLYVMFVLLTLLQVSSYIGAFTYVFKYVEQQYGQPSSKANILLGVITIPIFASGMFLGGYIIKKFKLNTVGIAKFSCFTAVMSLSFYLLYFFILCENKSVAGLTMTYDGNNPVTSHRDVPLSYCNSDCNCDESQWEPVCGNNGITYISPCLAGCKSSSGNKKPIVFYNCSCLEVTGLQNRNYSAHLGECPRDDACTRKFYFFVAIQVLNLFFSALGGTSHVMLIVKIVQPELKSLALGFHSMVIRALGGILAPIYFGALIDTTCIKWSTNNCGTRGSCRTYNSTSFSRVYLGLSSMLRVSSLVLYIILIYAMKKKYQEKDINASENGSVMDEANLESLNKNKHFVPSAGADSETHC
# H460‐LKB1 cells [17] = test: mTOR/AMPK pathway signaling; assay type: cell-based, human; details: H460‐LKB1, within minutes after exposure
# [18] = system: mouse acute myeloid leukemia; details: ref Luna Yolba, in revision; cited from earlier work
# LL/2 cells [19] = test: Proliferation assay; assay type: cell-based; details: Mus musculus, LL/2, read-out: apparent IC50 proliferation
# CCK2R = CCK2R (Homo sapiens, UniProt P32239); test: Cerep in vitro safety screen, competition with reference ligand binding; details: 10 µM
# Sequence of CCK2R (P32239 whole entry, species assumed): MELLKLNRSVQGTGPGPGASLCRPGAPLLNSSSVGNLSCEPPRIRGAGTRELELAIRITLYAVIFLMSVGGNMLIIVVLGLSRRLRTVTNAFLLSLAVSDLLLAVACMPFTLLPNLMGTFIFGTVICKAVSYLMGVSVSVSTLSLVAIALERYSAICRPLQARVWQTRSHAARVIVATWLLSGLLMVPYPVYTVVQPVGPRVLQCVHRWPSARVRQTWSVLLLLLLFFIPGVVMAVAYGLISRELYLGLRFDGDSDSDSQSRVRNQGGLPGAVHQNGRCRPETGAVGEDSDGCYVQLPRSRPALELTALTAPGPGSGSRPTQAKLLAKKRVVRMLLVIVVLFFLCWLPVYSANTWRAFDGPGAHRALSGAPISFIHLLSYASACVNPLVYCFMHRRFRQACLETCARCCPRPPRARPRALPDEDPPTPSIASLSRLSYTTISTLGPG
# In short: as §2
# MLK2 = MLK2 (Homo sapiens, UniProt Q02779); test: DiscoverX KiNativ in situ kinase selectivity panel on live Jurkat cells; assay type: cell-based; details: 10 µM
# OCT1 = OCT1 (Homo sapiens, UniProt O15245); test: In vitro transporter inhibition; assay type: in vitro ADME
# Sequence of OCT1 (O15245 whole entry): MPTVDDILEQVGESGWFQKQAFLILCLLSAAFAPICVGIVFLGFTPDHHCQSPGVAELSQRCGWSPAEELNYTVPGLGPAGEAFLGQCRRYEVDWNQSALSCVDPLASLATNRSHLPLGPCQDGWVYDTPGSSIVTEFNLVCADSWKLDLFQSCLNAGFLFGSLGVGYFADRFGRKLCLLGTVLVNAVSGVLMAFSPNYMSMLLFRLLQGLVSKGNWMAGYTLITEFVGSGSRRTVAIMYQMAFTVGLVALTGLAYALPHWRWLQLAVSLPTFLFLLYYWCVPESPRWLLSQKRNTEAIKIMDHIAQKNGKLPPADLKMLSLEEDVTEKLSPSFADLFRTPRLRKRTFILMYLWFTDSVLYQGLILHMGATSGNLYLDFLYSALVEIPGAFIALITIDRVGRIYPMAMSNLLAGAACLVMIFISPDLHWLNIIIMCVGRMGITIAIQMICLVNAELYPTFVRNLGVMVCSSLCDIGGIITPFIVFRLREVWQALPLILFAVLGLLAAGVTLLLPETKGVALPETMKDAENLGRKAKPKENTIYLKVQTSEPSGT
# OxPhos‐Eµ‐Myc lymphoma = test: B‐cell lymphoma in vivo study, OxPhos‐Eµ‐Myc; parameters: species or system C57BL/6 mice; details: 30 mg/kg p.o. QD, OxPhos‐Eµ‐Myc‐bearing mice
# In short: as §3
# KARPAS 422 cells [20] = test: Glucose and lactate levels; assay type: cell-based, human
# patients [21] = details: 18 patients with advanced solid tumors; cited from earlier work
smiles,measurement,setting,value
"Cc1cc(-c2nc(-c3ccc(OC(F)(F)F)cc3)no2)nn1Cc1ccnc(N2CCN(C3CC3)CC2)c1 [BAY87‐2243, reference compound]",dose at which apoptosis is significantly affected (printed: inhibited),H460 cells [1]; H460,less than or equal to 1 nM
same,dose at which an effect on OCR is detected,H460 cells [2],above 100 nM
same,what limited dose escalation,ferret,limited by toxicity
same,induction of emesis (retches and vomits),ferret,induced retches and vomits from half of the first patient Cmax
same,dose at which mitochondrial ATP production is significantly inhibited,H460 cells [3],less than or equal to 1 nM
same,dose at which proliferation is significantly inhibited,H460 cells [4]; H460,less than or equal to 1 nM
same,"emesis in patients, clinical phase 1",patients [5],induction of emesis in patients
"COc1ccc(C(O)COc2ccc(-c3csc(-c4ccc(OCC(O)c5ccc(OC)c(OC)c5)cc4)n3)cc2)cc1OC (stereo not shown) [EVT‐701, 1‐(3,4‐dimethoxyphenyl)‐2‐[4‐[2‐[4‐[2‐(3,4‐dimethoxyphenyl)‐2‐hydroxy‐ethoxy]phenyl]‐thiazol‐4‐yl]‐phenoxy]ethanol]",P‐gp transport,P‐gp,not affected
same,increase of ligand binding to CCK1R,CCK1R,more than 50%
same,IC50,"H460 cells [1]; Homo sapiens, NCI-H460, read-out: IC50 apoptosis induction",96 ± 28 nM
same,inhibition of NADH oxidation and phosphorylation of ADP into ATP,[6],80%
same,"4E‐BP1, Raptor and ACC phosphorylation",H460 WT cells,unaffected
same,"inhibition of kinase activity, any of the 198 kinases of the panel",198 kinases,≤ 30%
same,IC50,MDA‐MB231 cells,52 ± 18 nM
same,IC50,Hep3B cells,81 ± 12 nM
same,decrease of ligand binding to A2AR,A2AR,more than 50%
same,total ATP,H460‐LKB1 cells [7],remains unchanged
same,what limited dose escalation,ferret,by solubility
same,induction of emesis (retches and vomits),ferret,didn't
same,IC50,OAT1,> 30000 nM
same,F (bioavailability),"[8]; AUC of 10 mg/kg oral dose vs AUC of intravenous dose, 10 mg/kg",64%
same,half-life,"[8]; C57BL/6J, mouse, plasma, po, 10 mg/kg",4.1 h
same,dose‐proportionality,"[8]; oral 10, 30 and 75 mg/kg",conserved from 10 to 75 mg/kg
same,overall survival,[9],no effect
same,weight of lymphomas vs Vehicle,[9],similar
same,progression‐free survival,[9]; data not shown,no effect
same,IC50,KARPAS 422 cells [10],188 ± 50 nM
same,IC50,U87 cells,74 ± 38 nM
same,IC50,OATP1B3,2400 ± 200 nM
same,"sensitivity to cell death induction, OxPhos‐Eµ‐Myc vs glycolytic‐Eµ‐Myc cells",[11],more sensitive
same,IC50,BCRP,4100 ± 2700 nM
same,IC50,[12],300 nM
same,cell death induction,LL/2 cells [13],no significant cell death
same,Kp,[14]; brain,0.25
same,Kp,[14]; heart,4.2
same,Kp,[14]; kidney,4.5
same,Kp,[14]; liver,5.9
same,Kp,[14]; lung,2.3
same,Kp,[14]; pancreas,4.5
same,IC50,MRP2,> 30000 nM
same,induction of apoptosis,H460‐LKB1 cells [15],no induction of apoptosis
same,decrease of tumor volume at D21,[16],60%
same,IC50,OATP1B1,1100 ± 100 nM
same,"phosphorylation of 4E‐BP1 (Serine 65), Raptor and ACC downstream of AMPK",H460‐LKB1 cells [17],increased phosphorylation state
same,rescue of inhibitory effect on respiration,[18],rescued by succinate
same,IC50,LL/2 cells [19],295 ± 52 nM
same,increase of ligand binding to CCK2R,CCK2R,more than 50%
same,increase of MLK2 activity,MLK2,more than 30%
same,IC50,OCT1,> 30000 nM
same,lymphomas harvested vs Vehicle,OxPhos‐Eµ‐Myc lymphoma,significantly smaller
same,overall survival,OxPhos‐Eµ‐Myc lymphoma,significant increase
same,progression‐free survival,OxPhos‐Eµ‐Myc lymphoma; not shown,significant increase
same,IC50,"H460 cells [4]; Homo sapiens, NCI-H460, read-out: apparent IC50 proliferation",68 ± 27 nM
same,glucose consumption and lactate release,KARPAS 422 cells [20],increased glucose consumption and lactate release
Cc1nc(-c2nc(-c3ccc(OC(F)(F)F)cc3)no2)nn1Cc1cccc(N2CCC(S(C)(=O)=O)CC2)c1 [IACS‐010759],tolerability in phase 1,patients [21],well‐tolerated
